Lung fibro prol: blocks proliferation of human lung fibroblasts; AID 719; hit rate 1.1% among 85,000; viability, % at 10 µM; LL 47 human lung fibroblast viability, ATP luminescence; active compounds read low;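 active = viability at or below 50% in the single dose screen; inactive = viability above 50%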;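 note: compound exposure lasted 72 h before the ATP readout; 100% = median luminescence of untreated cell-only wells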
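Material: Human LL 47 lung fibroblast cells | Input: 1,150 cells/well | Buffer or medium: IMEM plus 15% FBS | Compound dosing: 0.1% DMSO in all compound wells | Times: Overnight cell rest, 72 h compound treatment at 37 °C | Signal: CellTiter-Glo luminescence measuring cellular ATP | Measure: % viability versus median cells-only luminescence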
H69AR inhibit: blocks growth of human H69AR lung tumor cells; H69AR lung tumor viability, ATP luminescence, 72 h; active compounds read low; viability, % at 10 µM; hit rate 6% among 85,000; AID 598;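 active = viability at or below 40%; inactive = viability above 40%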;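 note: multidrug resistant small cell line overexpressing MRP-1 efflux transporter; 100% = mean luminescence of untreated control wells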
HUVEC prolif 384: inhibitors of human endothelial cell proliferation; HUVEC proliferation, CellTiter-Glo luminescence, 72 h; active compounds read low; viability, % at 10 µM (by protocol); hit rate 1.1% among 86,000; AID 648;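 active = viability at or below 30%; inactive = viability above 30%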;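 note: 100% = median luminescence of DMSO-only cell control wells on each plate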
HCT116 bCat-KO: beta-catenin-lacking colon tumor cell growth suppression. viability, % at 10 µM. HCT116 beta-catenin knockout viability, CellTiter-Glo, 60 h; active compounds read low. AID 818. hit rate 1.5% among 140,000;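 active = viability at or under a set limit, the compound median less 4 SD, cut at about 6% in these data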;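 note: 0% = Hyamine 1622 control at 20 µM and 100% = untreated cell control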
Phagocytosis inh: blocks phagocytosis by macrophages. J774A.1 macrophage IgG-bead phagocytosis, imaging. inhibition, % at 5 µM. hit rate 0.07% among 110,000. AID 1029;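 active = inhibition above the mean of the plate negative controls plus 5 SD, cut at about 13% in these data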;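 note: phagocytic index as fraction of beads internalized from green versus red external bead signal; plate controls were DMSO negative control for no effect and cytochalasin-D positive control for full effect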
PTEN del growth: suppresses growth of cells with PTEN deletion; AID 827; viability, % at 10 µM; HCT116 PTEN-null viability, CellTiter-Glo, 60 h; active compounds read low; hit rate 1.2% among 140,000;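 active = viability at or below a set limit, 4 SD under the median of all tested compounds, cut at about 3.7% in these data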;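 note: PTEN knockout HCT116 line with beta catenin targeted HCT116 as companion control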
* = called active by the depositor; / = no result given. Shown is part of a subset that was picked to be rich in hits.

SMILES	Lung fibro prol	H69AR inhibit	HUVEC prolif 384	HCT116 bCat-KO	Phagocytosis inh	PTEN del growth
CC(=O)N1CCN(CC(=O)Nc2ccccc2Sc2ccc(Cl)cc2)CC1	/	/	/	74.3	-4.2	79.9
Cc1ccc(Cc2cnc(NC(=O)c3cccs3)s2)cc1	78.0	16.7*	55.8	37.2	/	27.8
CNCc1ccccc1Sc1ccc(OC)c(OC)c1	/	/	/	81.8	-1.5	83.0
Cc1cc(=O)c2cc(Cl)ccc2[nH]1	100.8	67.3	88.0	75.0	/	72.5
Cc1cc(Oc2nc3c(C)cccn3c(=O)c2/C=C(\C#N)S(=O)(=O)c2ccc(Cl)cc2)ccc1Cl	/	/	/	3.9*	-10.3	1.4*
CCc1nc(Nc2ccc(OC)c(OC)c2)c2nnn(Cc3ccccc3Cl)c2n1	84.2	55.7	26.6*	51.6	/	61.6
COc1ccc(S(=O)(=O)N2CCCC(C(=O)N3CCOCC3)C2)cc1C (centres undefined)	94.2	84.7	91.8	92.8	-0.5	94.2
C=C(C)C1Cc2nc(N)nc(C)c2C1 (centres undefined)	97.8	88.6	93.1	92.0	/	95.6
Cc1cccnc1NC(=O)c1ccccc1NC(=O)C(C)(C)C	/	101.8	102.6	90.7	/	99.4
CCOC(=O)c1c(CN2CCN(Cc3ccccc3)CC2)n(C)c2cc(Br)c(OC)cc12	101.4	13.9*	74.8	56.0	0.1	55.8
Cc1cccnc1NCc1ccc(O)c2ncccc12	83.5	13.4*	68.4	3.9*	-0.4	2.5*
Cc1cccnc1NC(=O)c1c(O)c2ccccc2n(C)c1=O	93.9	5.4*	115.4	89.3	-0.1	96.8
COc1cc(SC#N)ccc1N=Cc1c(C)[nH]n(-c2ccc(C)c(C)c2)c1=O	/	/	/	0.8*	-0.5	0.3*
CC(=O)Nc1cccc(C(=O)/C=C/c2ccc(/C=C/C(=O)c3cccc(NC(C)=O)c3)cc2)c1	/	/	/	4.2*	-4.0	1.8*
CCCc1cc(-c2nc(N)ncc2-c2ccc3c(c2)OCCCO3)c(O)cc1OC	95.2	28.1*	39.4	26.1	-1.2	21.7
CC(C)c1cc(C(=O)NNC(=S)NCc2ccco2)c(O)c(C(C)C)c1	/	/	/	52.5	-10.3	50.6
CC1CC(C)(C)N(C(=O)CSc2ccc(-c3ccc(F)cc3)nn2)c2ccccc21 (centres undefined)	/	/	/	4.9*	/	4.0
Cc1cc(NC(=O)c2cnn3c(C(F)(F)F)cc(-c4ccccc4)nc23)no1	94.4	37.9*	89.2	77.6	-0.9	70.6
O=c1[nH][nH]c(-c2ccccc2O)c1C(C[N+](=O)[O-])c1ccc(Br)cc1 (centres undefined)	/	/	/	4.2*	2.4	1.6*
N#CCCCSc1nnnn1-c1cccc(Cl)c1	95.7	98.4	91.1	99.2	0.5	100.7
CCOc1ccc(CN(C)CC(=O)Nc2ccc(N3CCOCC3)cc2)cc1OC	/	/	/	94.7	-12.8	95.0
CCOC(=O)c1ccc(N/C=C/C(=O)c2ccco2)cc1	106.9	17.0*	95.3	60.5	-0.2	59.2
CC1=NOC(=O)/C1=C/c1ccc(-c2ccc(Cl)cc2)o1	8.7*	2.5*	55.9	18.0	-0.8	16.0
CC(=O)n1cc(/C=N/NC(=O)c2sc(C)nc2C)c2ccccc21	88.9	22.0*	83.8	44.6	/	48.3
Cc1c(C(=O)NCc2cccnc2)oc2ccc(S(=O)(=O)N3CC(C)CC(C)C3)cc12 (centres undefined)	84.2	83.4	61.4	94.2	0.2	88.8
SMILES	Lung fibro prol	H69AR inhibit	HUVEC prolif 384	HCT116 bCat-KO	Phagocytosis inh	PTEN del growth
CN1CCN(Cc2cc(Cl)c3cccnc3c2OC(=O)c2cccs2)CC1	/	/	/	3.7*	-0.6	4.7
CCC(NC(=O)Nc1nnc(C(F)(F)F)s1)(C(F)(F)F)C(F)(F)F	28.6*	6.0*	22.8*	2.1*	-4.6	2.5*
Cc1cc(C(=O)Nc2nc3ccc(S(C)(=O)=O)cc3s2)c(C)o1	45.9*	51.3	94.4	80.2	-0.6	87.5
Cc1[nH]n(CCC#N)c(=O)c1CC(=O)N1CCN(c2ccccc2)CC1	100.5	96.0	95.9	100.2	-0.5	108.1
O=C(O)CN=C(NS(=O)(=O)c1ccccc1)c1ccccc1	/	/	/	94.0	-1.5	99.3
Cc1nn(-c2ccc(F)cc2)c(Cl)c1/C=C1\C(=O)Nc2ccccc21	/	/	/	19.1	-2.7	20.9
COc1ccc(OC)c(C2C(C(=O)Nc3cccnc3)=C(C)NC3=C2C(=O)CCC3)c1 (centres undefined)	102.6	88.9	102.8	102.0	-0.1	96.4
COc1ccc2c(=O)c3c(=O)n(Cc4ccco4)c(-c4ccccc4)nc3oc2c1	100.8	82.1	100.4	95.8	-1.3	83.9
Nc1nnnn1/N=C/c1cccc(OCc2ccccc2Cl)c1	88.4	72.4	16.5*	81.4	/	69.8
Clc1ccc(CSCCc2ccncc2)cc1	109.2	103.0	90.6	95.5	0.3	91.7
Cc1ccccc1OCc1nnc(SCC(=O)Nc2ccc3nc(SCC(=O)Nc4ccccc4)sc3c2)n1C	/	/	/	59.5	0.9	64.0
Cc1ccc2nc(-c3ccc(N4C(=N)SC5CS(=O)(=O)CC54)cc3)sc2c1 (centres undefined)	/	/	/	74.8	-1.1	75.1
CCCCCCCCOC(=O)C(NC(=O)CCC(=O)Nc1ccc(S(N)(=O)=O)cc1)C(O)c1ccccc1 (centres undefined)	96.9	91.5	77.7	94.3	/	94.9
COc1ccc2c(=O)c3c(=O)n(Cc4ccco4)c(-c4cc(OC)c(OC)c(OC)c4)nc3oc2c1	77.7	13.2*	69.6	54.4	/	49.1
COc1ccc(-c2nsc3c(N4CCCC4)ncnc23)cc1	94.4	65.6	91.4	98.4	2.8	93.5
O=C(Nc1ccc(F)cc1)c1nsc(Cl)c1Cl	99.8	37.1*	87.4	83.5	/	80.7
COc1ccc(C2C=C(c3ccc(C)c(C)c3)Nc3ncnn32)c(OC)c1OC (centres undefined)	62.2	25.0*	61.8	40.4	-0.1	38.9
CC(C)Cc1nc2oc3c(NCC4CCCO4)ncnc3c2c2c1CCC2 (centres undefined)	85.0	32.8*	52.7	54.6	-0.9	50.3
CCN1C(=O)/C(=C\c2cn(CCC#N)nc2-c2ccc(F)cc2)SC1=S	/	/	/	79.0	2.8	67.5
O=C(/C=C/c1ccc(Br)cc1)c1ccc(NC2=NCCCS2)cc1	/	/	/	3.2*	-1.4	2.4*
COC(=O)c1cc(=O)n(-c2ccccc2)c(=Nc2ccccc2)s1	/	/	/	25.8	/	25.3
COc1ccccc1N(CC(O)CN1C(=O)NC(C)(C)C1=O)S(=O)(=O)c1ccc(C)cc1 (centres undefined)	101.4	87.4	109.7	96.2	1.7	94.8
Cn1c(CCN2CCN(c3ccc(F)cc3)CC2)nc2cc(NC(=O)c3ccco3)ccc21	95.1	43.9	96.3	94.1	1.1	89.1
COc1ccc2c(c1)[nH]c(=O)c1sc3ccccc3c12	/	/	/	5.1*	/	9.3
O=C(/C=C/c1ccccc1Cl)c1ccccc(=O)c1O	/	/	/	1.3*	-2.7	2.1*

Assay outcomes (PubChem)
